Here are results for six substances from paper PMC8915966 (Proceedings of the National Academy of Sciences of the …, 2022).

Where no end group is shown, it is not given here.

The target in data set [1] is TLR4/MD-2 complex (human) (UniProt O00206). The experiment in a line: SPR. A general note: Surface plasmon resonance follows binding to a sensor surface in real time, without labels.
Data set [2] addresses TLR4 (Homo sapiens, UniProt O00206). The experiment in a line: SPR binding to TLR4.
For a further data set, the system named is RAW 264.7 cells. The experiment in a line: Cytotoxicity, WST-8 assay. The class given is cell-based. Conditions: 24 h. On the technique in general: Tetrazolium dyes change colour on reduction, which living cells bring about.
Another data set relates to ICR mice. The experiment in a line: In vivo toxicity. The settings on record: for kidney histology, in words: 20 mg/kg, two doses for 3 d, hematoxylin and eosin. Summed up:
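Female ICR mice, n = 5 per group, received test compound i.p. at a low (5 mg/kg/day for 5 d) or high (20 mg/kg twice per day for 3 d) regimen. Serum creatinine, AST and ALT were measured and compared with controls by one-way ANOVA with Dunnett's test; mean ± SEM.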

Another data set deals with TLR4/MD-2 (Homo sapiens, UniProt O00206+Q9Y6Y9). The experiment in a line: SPR binding to TLR4/MD-2 complex.
Sequence of TLR4/MD-2 (O00206 24-631 limits assumed): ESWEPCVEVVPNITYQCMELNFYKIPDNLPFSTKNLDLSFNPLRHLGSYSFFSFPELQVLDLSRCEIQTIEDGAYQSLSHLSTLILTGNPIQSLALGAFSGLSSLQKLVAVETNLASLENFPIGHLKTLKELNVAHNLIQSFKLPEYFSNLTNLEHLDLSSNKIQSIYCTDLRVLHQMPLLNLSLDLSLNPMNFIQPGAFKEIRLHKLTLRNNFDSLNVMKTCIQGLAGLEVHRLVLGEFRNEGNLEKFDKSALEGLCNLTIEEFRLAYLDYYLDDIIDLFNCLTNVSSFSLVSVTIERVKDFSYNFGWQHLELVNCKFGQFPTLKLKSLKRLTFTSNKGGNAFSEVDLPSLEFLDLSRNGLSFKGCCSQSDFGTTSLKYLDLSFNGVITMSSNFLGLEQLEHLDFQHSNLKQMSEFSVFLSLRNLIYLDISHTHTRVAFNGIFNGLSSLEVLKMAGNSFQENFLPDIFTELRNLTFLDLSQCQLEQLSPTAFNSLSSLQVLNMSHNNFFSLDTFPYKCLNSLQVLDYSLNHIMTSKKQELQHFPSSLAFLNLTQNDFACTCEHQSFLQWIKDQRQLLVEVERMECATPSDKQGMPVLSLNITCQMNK
Sequence of TLR4/MD-2 (Q9Y6Y9 17-160 limits assumed): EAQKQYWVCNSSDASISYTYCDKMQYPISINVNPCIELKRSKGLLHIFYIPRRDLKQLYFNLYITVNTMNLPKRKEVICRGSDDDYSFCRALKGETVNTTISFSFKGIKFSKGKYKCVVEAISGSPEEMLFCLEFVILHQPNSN
Data set [3] concerns the target T1, MD-2 (Homo sapiens, UniProt Q9Y6Y9).
T1 sequence (Q9Y6Y9 19-160): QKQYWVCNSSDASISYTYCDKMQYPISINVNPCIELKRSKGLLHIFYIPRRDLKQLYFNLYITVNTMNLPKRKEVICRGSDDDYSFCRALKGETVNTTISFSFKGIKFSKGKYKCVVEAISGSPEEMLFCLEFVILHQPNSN
The experiment in a line: SPR binding to MD-2.

Data set [4] concerns FITC-LPS binding to RAW 264.7 cells. The data set is described as follows: Flow cytometry of FITC-LPS binding to RAW 264.7 cells. It counts as cell-based. Conditions: posttreatment with 40 μM peptide, FITC-LPS 40 μg/mL, 30 min, 4 °C; MFI. The method, boiled down:
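RAW 264.7 cells (10⁶) were exposed under serum-free conditions at 4 °C for 30 min to test compound (40 μM) or FITC-labelled E. coli O55:B5 LPS (40 μg/mL), given before or after the other. Cells were PBS-washed and surface fluorescence was read by flow cytometry as MFI (%). Three independent experiments, mean ± SEM, one-way ANOVA with Dunnett's test.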
Background: Flow cytometry measures light scatter and fluorescence of single cells or particles in a stream.

Data set [5] has as its system E. coli K1-infected ICR mice. The data set is described as follows: E. coli K1 sepsis mouse model. The class given is in vivo.
Data set [6] concerns the target MD-2. The settings on record: read-out: binding affinity of LPS to MD-2; cited from earlier work.
Data set [7] has as its target TLR4. The settings on record: read-out: binding affinity of LPS to TLR4; cited from earlier work.
Setting [8] is: 20 mg/kg i.p. twice per day for 3 d, ICR mice, n = 5.
The mark [9] stands for this setting: 1 mg/kg i.p., E. coli K1 5 × 10^6 CFU/mouse, serum.

Sequence of TLR4/MD-2 complex (human) (O00206 24-839, one chain of several): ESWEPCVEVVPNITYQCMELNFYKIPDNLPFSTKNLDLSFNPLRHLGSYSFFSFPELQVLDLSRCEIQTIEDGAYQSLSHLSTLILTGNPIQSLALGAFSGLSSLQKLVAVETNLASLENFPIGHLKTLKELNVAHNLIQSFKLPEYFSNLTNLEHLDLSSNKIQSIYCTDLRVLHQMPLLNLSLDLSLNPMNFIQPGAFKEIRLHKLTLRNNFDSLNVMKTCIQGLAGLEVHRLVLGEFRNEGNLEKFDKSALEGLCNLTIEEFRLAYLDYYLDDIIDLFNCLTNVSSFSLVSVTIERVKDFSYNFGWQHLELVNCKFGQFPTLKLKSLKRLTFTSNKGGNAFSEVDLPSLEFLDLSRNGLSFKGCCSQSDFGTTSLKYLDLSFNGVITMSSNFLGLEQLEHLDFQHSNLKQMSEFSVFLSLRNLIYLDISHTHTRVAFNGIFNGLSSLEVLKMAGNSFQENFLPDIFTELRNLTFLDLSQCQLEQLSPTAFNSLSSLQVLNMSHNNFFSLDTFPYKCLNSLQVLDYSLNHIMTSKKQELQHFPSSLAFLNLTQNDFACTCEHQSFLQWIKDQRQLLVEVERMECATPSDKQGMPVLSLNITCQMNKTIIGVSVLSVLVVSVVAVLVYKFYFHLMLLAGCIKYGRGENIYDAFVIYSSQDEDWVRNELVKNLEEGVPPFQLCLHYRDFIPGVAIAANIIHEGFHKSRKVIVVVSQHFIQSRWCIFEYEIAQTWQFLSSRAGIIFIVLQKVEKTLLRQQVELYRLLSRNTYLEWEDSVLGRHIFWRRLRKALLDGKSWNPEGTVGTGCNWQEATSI
Sequence of TLR4 (Homo sapiens, UniProt O00206) (O00206 24-839): as the sequence (O00206 24-839, one chain of several) above

Regarding papiliocin (peptide), in [1], the koff turned out to be 0.0141 s⁻¹ and the kon was found to be 3850 M⁻¹ s⁻¹.

Substance papiliocin P24G (peptide) came in with a fold lower affinity compared to papiliocin in data set [1] of 10 fold.

As for “RWKIFKKIEKVGRNVRDGIIKAGPAVAVVGQAATVVK-NH2 [Papiliocin]”, the Kd was 0.41 µM on TLR4 [2], 3.7 µM on TLR4/MD-2 and 1.1 µM at MD-2 [3]. The results for the cell survival rate in the data set on RAW 264.7 cells (50 μM peptide) and in the data set on RAW 264.7 cells (100 μM peptide) were 100% and 78.0%, respectively. In addition, the “change in creatinine level compared to the control, in words” value in the data set with ICR mice (5 mg/kg/day for 5 d and 20 mg/kg twice per day for 3 d, i.p.) is listed as “neither lower dose of PMB nor any dose of papiliocin induced any aberrant changes in creatine level”. Also, the “kidney histology, in words” value in the data set on ICR mice is “did not show any signs of morphology changes in the kidneys”. Moreover, the kon on TLR4/MD-2 (read-out: association rate, TLR4/MD-2 complex) was found to be 3850 M⁻¹ s⁻¹. For the same substance, the koff on TLR4/MD-2 (read-out: dissociation rate, TLR4/MD-2 complex) worked out at 0.0141 s⁻¹.

Take papiliocin G23P (peptide): in data set [1], the fold lower affinity compared to papiliocin is 100 fold.

For the substance Polymyxin B [PMB], the “competitive displacement of prebound LPS on RAW 264.7 cells” value in data set [4] is listed as “no competitive impact”. The substance further displayed a cell survival rate with RAW 264.7 cells (50 μM peptide) of 30.6%. In the data set with RAW 264.7 cells (100 μM peptide), this substance registered a cell survival rate of 15.5%. Besides, in the data set on ICR mice (setting [8]), the “elevation of blood urea nitrogen (BUN) level” value is 26.6%, the “elevation of serum creatinine level” value was found to be 37.1%, the “increase of ALT level” value was found to be 30.6% and the “increase of AST level” value is on record as 17.8%. In addition, the “kidney histology, in words” value in the data set on ICR mice is “notable kidney damage”. Besides, the “reduction of endotoxin levels” value in data set [5] (1 mg/kg i.p., E. coli K1 5 × 10^6 CFU/mouse, 16 h later, n = 5) is 34.6%. For the same substance, in data set [5] (setting [9]), the “ALT level reduced to” value is 19.4%, the “AST level reduced to” value amounted to 25.7% and the “BUN level reduced to” value was determined as 16.7%. Moreover, the “serum and lung tissue levels of TNF-α and IL-6, in words” value in data set [5] (1 mg/kg, compared to E. coli K1–infected control mice, ELISA) was “significantly reduced”. For the same substance, the “lung tissue histology, in words” value in [5] (1 mg/kg, hematoxylin and eosin, neutrophil infiltration) is given as “significantly protected against lung damage”.

As for lipopolysaccharide [LPS], the Kd was 8.7 µM at MD-2 [6] and 14.1 µM at TLR4 [7].
